Tests used:
[1] = test system: MAC13; test: Antitumor effect against MAC13 Tumors was determined by the percent of mean weight of treated tumors to mean weight of control tumors by arachis oil at dose 100 mg/kg; type: functional, Mus musculus
How it was run: (§1)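 MAC 13 tumors were grown in mice. Two days after transplantation, at about 2 mm³, mice were allocated by restricted randomization. Compounds were made up fresh and given ip at 0.1 mL/10 g body weight. Tumor weight was measured 21 days later, and T/C % was the mean treated tumor weight over the mean control weight; deaths among treated mice were recorded.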

[2] = test system: Mus musculus; test: Antitumor effect against Colon 38 Adenocarcinoma was determined by the percent of median tumor volume of treated animals to median tumor volume of control animals by saline/Tween 80(9/1) at dose 50 mg/kg; type: functional
How it was run: (§2)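 Colon 38 adenocarcinoma, serially maintained in C57Bl/6 mice, was implanted as 3 mm × 3 mm fragments sc in B6D2F1 mice (19-22 g) on day 0. Compounds were made fresh on the day of injection, either dissolved in saline (0.9% NaCl) or suspended in saline with Tween 80 […], and given ip. T/C was the median tumor volume of treated over untreated controls; T/C <42% counted as activity.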

[3] = test system: MAC13; test: Antitumor effect against MAC13 Tumors was determined by no. deaths/treated of mice by arachis oil at dose 100 mg/kg; no of deaths/treated 0/5; type: functional, Mus musculus
[4] = test system: MAC15A; test: Antitumor effect against MAC15A Tumors was determined by the percent of median survival times of treated animals to median survival times of control animals by arachis oil at dose 100 mg/kg; settings: Mus musculus
[5] = Antitumor effect against MCa Mammary Carcinoma was determined by the percent of median survival times of treated animals to median survival times of control animals by 10%DMSO/water at dose 60 mg/kg; type: functional, Mus musculus
[6] = test system: Mus musculus; test: Antitumor effect against Colon 38 Adenocarcinoma was determined by the percent of median tumor volume of treated animals to median tumor volume of control animals by saline at dose 100 mg/kg; type: functional; how it was run: as §2
[7] = test system: MAC13; test: Antitumor effect against MAC13 Tumors was determined by no. deaths/treated of mice by arachis oil at dose 31.25 mg/kg; no of deaths/treated 0/10; type: functional, Mus musculus
[8] = test system: MAC15A; test: Antitumor effect against MAC15A Tumors was determined by the percent of median survival times of treated animals to median survival times of control animals by arachis oil at dose 62.5 mg/kg; settings: Mus musculus
[9] = test system: MAC13; test: Antitumor effect against MAC13 Tumors was determined by the percent of mean weight of treated tumors to mean weight of control tumors by arachis oil at dose 31.25 mg/kg; type: functional, Mus musculus
[10] = test system: MAC15A; test: Antitumor effect against MAC15A Tumors was determined by the percent of median survival times of treated animals to median survival times of control animals by 10% DMSO/arachis oil at dose 100 mg/kg; settings: Mus musculus
[11] = test system: MAC13; test: Antitumor effect against MAC13 Tumors was determined by no. deaths/treated of mice by 10% DMSO/arachis oil at dose 100 mg/kg; no of deaths/treated 0/5; type: functional, Mus musculus
[12] = test system: MAC13; test: Antitumor effect against MAC13 Tumors was determined by the percent of mean weight of treated tumors to mean weight of control tumors by 10% DMSO/arachis oil at dose 100 mg/kg; type: functional, Mus musculus; how it was run: as §1
[13] = test system: MAC15A; test: Antitumor effect against MAC15A Tumors was determined by the percent of median survival times of treated animals to median survival times of control animals by 10% ethanol/arachis oil at dose 100 mg/kg; settings: Mus musculus
[14] = Antitumor effect against MCa Mammary Carcinoma was determined by the percent of median survival times of treated animals to median survival times of control animals by 10%DMSO/water at dose 150 mg/kg; type: functional, Mus musculus
[15] = test system: MAC13; test: Antitumor effect against MAC13 Tumors was determined by the percent of mean weight of treated tumors to mean weight of control tumors by 10% ethanol/arachis oilat dose 100 mg/kg; type: functional, Mus musculus; how it was run: as §1
[16] = test system: MAC13; test: Antitumor effect against MAC13 Tumors was determined by no. deaths/treated of mice by 10% ethanol/arachis oil at dose 100 mg/kg; no of deaths/treated 0/5; type: functional, Mus musculus
[17] = test system: MAC13; test: Antitumor effect against MAC13 Tumors was determined by the percent of mean weight of treated tumors to mean weight of control tumors by arachis oil at dose 50 mg/kg; type: functional, Mus musculus
[18] = test system: MAC13; test: Antitumor effect against MAC13 Tumors was determined by no. deaths/treated of mice by arachis oil at dose 50 mg/kg; no of deaths/treated 0/5; type: functional, Mus musculus
[19] = test system: Mus musculus; test: Antitumor effect against Colon 38 Adenocarcinoma was determined by the percent of median tumor volume of treated animals to median tumor volume of control animals by saline at dose 50 mg/kg; type: functional
[20] = test system: MAC13; test: Antitumor effect against MAC13 Tumors was determined by no. deaths/treated of mice by arachis oil at dose 200 mg/kg; no of deaths/treated 0/5; type: functional, Mus musculus
[21] = test system: MAC13; test: Antitumor effect against MAC13 Tumors was determined by the percent of mean weight of treated tumors to mean weight of control tumors by arachis oil at dose 200 mg/kg; type: functional, Mus musculus; how it was run: as §1
[22] = test system: MAC15A; test: Antitumor effect against MAC15A Tumors was determined by the percent of median survival times of treated animals to median survival times of control animals by arachis oil at dose 300 mg/kg; settings: Mus musculus
[23] = test system: Mus musculus; test: Antitumor effect against Colon 38 Adenocarcinoma was determined by the percent of median tumor volume of treated animals to median tumor volume of control animals by saline/Tween 80(9/1) at dose 100 mg/kg; type: functional; how it was run: as §2
[24] = Antitumor effect against MCa Mammary Carcinoma was determined by the percent of median survival times of treated animals to median survival times of control animals by 10%DMSO/water at dose 100 mg/kg; type: functional, Mus musculus
[25] = test system: MAC15A; test: Antitumor effect against MAC15A Tumors was determined by the percent of median survival times of treated animals to median survival times of control animals by arachis oil at dose 200 mg/kg; settings: Mus musculus
[26] = test system: MAC13; test: Antitumor effect against MAC13 Tumors was determined by no. deaths/treated of mice by arachis oil at dose 200 mg/kg; no of deaths/treated 0/10; type: functional, Mus musculus
[27] = test system: MAC13; test: Antitumor effect against MAC13 Tumors was determined by the percent of mean weight of treated tumors to mean weight of control tumors by arachis oil at dose 150 mg/kg; type: functional, Mus musculus; how it was run: as §1
[28] = test system: MAC13; test: Antitumor effect against MAC13 Tumors was determined by no. deaths/treated of mice by arachis oil at dose 150 mg/kg; no of deaths/treated 0/5; type: functional, Mus musculus
[29] = Antitumor effect against MCa Mammary Carcinoma was determined by the percent of median survival times of treated animals to median survival times of control animals by 10%DMSO/water at dose 80 mg/kg; type: functional, Mus musculus
[30] = test system: MAC15A; test: Antitumor effect against MAC15A Tumors was determined by the percent of median survival times of treated animals to median survival times of control animals by arachis oil at dose 90 mg/kg; settings: Mus musculus
[31] = test system: MAC13; test: Antitumor effect against MAC13 Tumors was determined by no. deaths/treated of mice by arachis oil at dose 135 mg/kg; no of deaths/treated 0/5; type: functional, Mus musculus
[32] = test system: MAC13; test: Antitumor effect against MAC13 Tumors was determined by the percent of mean weight of treated tumors to mean weight of control tumors by arachis oil at dose 135 mg/kg; type: functional, Mus musculus; how it was run: as §1
[33] = test system: Mus musculus; test: Antitumor effect against Colon 38 Adenocarcinoma was determined by the percent of median tumor volume of treated animals to median tumor volume of control animals by saline/Tween 80(9/1)at dose 100 mg/kg; type: functional; how it was run: as §2
[34] = test system: MAC15A; test: Antitumor effect against MAC15A Tumors was determined by the percent of median survival times of treated animals to median survival times of control animals by 10% DMSO/arachis oil at dose 200 mg/kg; settings: Mus musculus
[35] = test system: MAC13; test: Antitumor effect against MAC13 Tumors was determined by the percent of mean weight of treated tumors to mean weight of control tumors by 10% ethanol/arachis oil at dose 20 mg/kg; type: functional, Mus musculus; how it was run: as §1
[36] = test system: MAC15A; test: Antitumor effect against MAC15A Tumors was determined by the percent of median survival times of treated animals to median survival times of control animals by saline at dose 20 mg/kg; settings: Mus musculus
[37] = test system: MAC13; test: Antitumor effect against MAC13 Tumors was determined by no. deaths/treated of mice by 10% ethanol/arachis oil at dose 20 mg/kg; no of deaths/treated 0/5; type: functional, Mus musculus
[38] = test system: MAC15A; test: Antitumor effect against MAC15A Tumors was determined by the percent of median survival times of treated animals to median survival times of control animals by arachis oil at dose 50 mg/kg; settings: Mus musculus

## O=NN(CCCl)C(=O)NCCOC(CCO)n1cc(F)c(=O)[nH]c1=O (stereo not given)
[1]
  T/C: 27%
[2]
  T/C: 68%
[3]
  No. deaths/treated: 0
[4]
  T/C: 136%

## CSC(CNC(=O)N(CCCl)N=O)n1cc(F)c(=O)[nH]c1=O (stereo not given)
[5]
  T/C: 189%
[6]
  T/C: 0%
[7]
  No. deaths/treated: 0
[8]
  T/C: 156%
[9]
  T/C: 122%

## O=NN(CCCl)C(=O)NCCC(n1cc(F)c(=O)[nH]c1=O)n1c(=O)[nH]cc(F)c1=O (stereo not given)
[10]
  T/C: 182%
[11]
  No. deaths/treated: 0
[12]
  T/C: 87%

## O=NN(CCCl)C(=O)NCCC(OCCO)n1cc(F)c(=O)[nH]c1=O (stereo not given)
[13]
  T/C: 233%
[14]
  T/C: 168%
[15]
  T/C: 23%
[16]
  No. deaths/treated: 0

## COC(CNC(=O)N(CCCl)N=O)n1c(=O)[nH]cc(F)c1=O (stereo not given)
[17]
  T/C: 11%
[4]
  T/C: >850%
[18]
  No. deaths/treated: 0
[19]
  T/C: 17%

## COC(CCNC(=O)N(CCCl)N=O)n1c(=O)cc[nH]c1=O (stereo not given)
[10]
  T/C: 200%
[11]
  No. deaths/treated: 0
[12]
  T/C: 43%

## CC(C)(C)OC(CCNC(=O)N(CCCl)N=O)n1cc(F)c(=O)[nH]c1=O (stereo not given)
[20]
  No. deaths/treated: 0
[21]
  T/C: 1%
[22]
  T/C: 280%
[23]
  T/C: 42%

## O=NN(CCCl)C(=O)NCCOC(CCNC(=O)c1ccccc1C(=O)O)n1cc(F)c(=O)[nH]c1=O (stereo not given)
[21]
  T/C: 103%
[24]
  T/C: 121%
[25]
  T/C: 148%
[26]
  No. deaths/treated: 0

## COC(CCNC(=O)N(CCCl)N=O)n1cc(F)c(=O)[nH]c1=O (stereo not given)
[4]
  T/C: 233%
[27]
  T/C: 0.8%
[6]
  T/C: 47%
[28]
  No. deaths/treated: 0

## CSC(CCNC(=O)N(CCCl)N=O)n1cc(F)c(=O)[nH]c1=O (stereo not given)
[29]
  T/C: 195%
[30]
  T/C: 200%
[31]
  No. deaths/treated: 0
[6]
  T/C: 63%
[32]
  T/C: 0%

## O=NN(CCCl)C(=O)NCCC(SCC(=O)O)n1cc(F)c(=O)[nH]c1=O (stereo not given)
[20]
  No. deaths/treated: 0
[21]
  T/C: 31%
[33]
  T/C: 0%
[34]
  T/C: 275%

## COC(CCNC(=O)N(CCCl)N=O)n1c(=O)[nH]cc(F)c1=O (stereo not given)
[10]
  T/C: 360%
[11]
  No. deaths/treated: 0
[12]
  T/C: 1%

## CC1CCC(NC(=O)N(CCCl)N=O)CC1 (stereo not given) [SEMUSTINE]
[35]
  T/C: 8%
[36]
  T/C: 154%
[37]
  No. deaths/treated: 0

## COC(CNC(=O)N(CCCl)N=O)n1cc(F)c(=O)[nH]c1=O (stereo not given)
[17]
  T/C: 7%
[24]
  T/C: 311%
[18]
  No. deaths/treated: 0
[6]
  T/C: 38%
[38]
  T/C: 200%

Source: ChEMBL document CHEMBL1129536, “Nucleoside analogs. 14. The synthesis of antitumor activity in mice of molecular combinations of 5-fluorouracil and N-(2-Chloroethyl)-N-nitrosourea moieties separated by a three-carbon chain” (1996)
